Measured values from ChEMBL document CHEMBL1759892 (Bioorg Med Chem Lett, 2011).

Experiments:
Adenosine receptor A2b [1] = target: T1, Adenosine receptor A2b (Homo sapiens, UniProt P29275); experiment: Inhibition of human adenosine A2B receptor expressed in CHO cells assessed as decrease in cellular cAMP level after 20 to 25 mins; format: functional, cell-based
T1 sequence (P29275 whole entry): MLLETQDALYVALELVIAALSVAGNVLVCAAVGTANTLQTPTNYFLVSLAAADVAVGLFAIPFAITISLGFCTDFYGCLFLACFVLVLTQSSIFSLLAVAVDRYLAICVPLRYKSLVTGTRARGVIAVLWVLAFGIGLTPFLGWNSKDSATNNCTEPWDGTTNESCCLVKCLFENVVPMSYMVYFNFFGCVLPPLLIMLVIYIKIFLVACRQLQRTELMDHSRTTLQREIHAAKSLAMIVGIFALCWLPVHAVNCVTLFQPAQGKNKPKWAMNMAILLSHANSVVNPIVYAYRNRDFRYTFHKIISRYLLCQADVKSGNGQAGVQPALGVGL

Adenosine receptor A2a = Adenosine receptor A2a (Homo sapiens, UniProt P29274); experiment: Displacement of [3H]ZM241385 from human adenosine A2A receptor after 1 hr
Adenosine receptor A2a, sequence (P29274 whole entry): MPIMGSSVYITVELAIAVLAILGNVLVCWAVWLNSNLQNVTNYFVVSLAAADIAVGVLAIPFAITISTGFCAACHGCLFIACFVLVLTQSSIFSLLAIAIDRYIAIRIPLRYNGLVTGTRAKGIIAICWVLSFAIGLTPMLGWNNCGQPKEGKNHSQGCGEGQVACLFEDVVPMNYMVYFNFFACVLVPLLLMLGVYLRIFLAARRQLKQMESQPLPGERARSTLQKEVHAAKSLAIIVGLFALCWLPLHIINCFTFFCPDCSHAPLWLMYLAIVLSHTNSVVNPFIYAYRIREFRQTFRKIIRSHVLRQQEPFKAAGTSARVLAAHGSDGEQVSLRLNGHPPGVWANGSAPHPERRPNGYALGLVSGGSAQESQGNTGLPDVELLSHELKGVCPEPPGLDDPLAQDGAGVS

Adenosine receptor A1 = target: T2, Adenosine receptor A1 (Homo sapiens, UniProt P30542); experiment: Displacement of [3H]-DPCPX from human adenosine A1 receptor after 1 hr
T2 sequence (P30542 whole entry): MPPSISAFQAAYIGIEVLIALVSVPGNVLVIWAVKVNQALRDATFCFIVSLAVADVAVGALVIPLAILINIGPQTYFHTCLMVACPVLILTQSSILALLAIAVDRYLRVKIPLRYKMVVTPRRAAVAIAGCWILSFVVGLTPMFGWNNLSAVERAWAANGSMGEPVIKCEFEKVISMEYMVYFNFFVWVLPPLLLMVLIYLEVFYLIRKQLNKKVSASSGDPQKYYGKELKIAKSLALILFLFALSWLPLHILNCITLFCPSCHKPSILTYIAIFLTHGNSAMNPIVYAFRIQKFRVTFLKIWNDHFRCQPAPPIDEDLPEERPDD
Outline: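 Human A1 receptor membranes, diluted in HEPES 50 mM, NaCl 100 mM, MgCl2 1 mM, were incubated with [3H]-DPCPX (4.8 nM final) and test compound for 1 h at room temperature with orbital shaking. Reactions were filtered on polyethyleneimine-treated filter plates, air dried and counted by scintillation. Values given as Ki.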

Cytochrome P450 2D6 = Cytochrome P450 2D6 (Homo sapiens, UniProt P10635); experiment: Inhibition of CYP2D6; format: ADME
Cytochrome P450 2D6, sequence (P10635 whole entry): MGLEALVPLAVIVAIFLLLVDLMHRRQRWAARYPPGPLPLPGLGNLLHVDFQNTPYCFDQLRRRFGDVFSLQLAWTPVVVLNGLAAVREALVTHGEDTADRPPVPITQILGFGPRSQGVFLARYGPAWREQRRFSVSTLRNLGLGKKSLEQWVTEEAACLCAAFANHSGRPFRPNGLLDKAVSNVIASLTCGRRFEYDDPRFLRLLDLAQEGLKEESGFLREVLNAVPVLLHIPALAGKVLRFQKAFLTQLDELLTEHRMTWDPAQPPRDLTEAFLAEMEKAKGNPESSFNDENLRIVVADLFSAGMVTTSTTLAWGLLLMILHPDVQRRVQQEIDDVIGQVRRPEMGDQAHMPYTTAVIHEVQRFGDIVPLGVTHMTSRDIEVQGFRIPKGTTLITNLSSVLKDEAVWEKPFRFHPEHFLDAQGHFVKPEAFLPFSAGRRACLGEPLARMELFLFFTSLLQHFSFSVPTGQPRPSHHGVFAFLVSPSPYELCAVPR

Salmonella typhimurium = experiment: Genotoxicity in Salmonella Typhimurium by Ames test in presence of S9 fraction; format: toxicity, organism-based; settings: salmonella enterica subsp. enterica serovar typhimurium
Cytochrome P450 2C9 = Cytochrome P450 2C9 (Homo sapiens, UniProt P11712); experiment: Inhibition of CYP2C9; format: ADME
Cytochrome P450 2C9, sequence (P11712 whole entry): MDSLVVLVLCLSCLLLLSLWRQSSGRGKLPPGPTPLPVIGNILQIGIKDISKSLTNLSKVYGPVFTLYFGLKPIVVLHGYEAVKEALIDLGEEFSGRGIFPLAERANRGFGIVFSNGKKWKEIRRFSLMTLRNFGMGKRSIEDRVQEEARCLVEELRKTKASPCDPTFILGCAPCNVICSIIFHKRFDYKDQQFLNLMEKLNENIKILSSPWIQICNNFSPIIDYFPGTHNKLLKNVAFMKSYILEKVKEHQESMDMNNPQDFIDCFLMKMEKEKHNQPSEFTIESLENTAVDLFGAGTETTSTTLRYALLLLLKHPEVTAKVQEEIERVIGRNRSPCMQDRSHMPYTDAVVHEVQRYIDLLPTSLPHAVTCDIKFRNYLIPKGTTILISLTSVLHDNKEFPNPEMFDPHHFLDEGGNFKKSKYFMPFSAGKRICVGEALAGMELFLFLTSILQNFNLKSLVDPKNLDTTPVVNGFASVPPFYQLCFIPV

Cytochrome P450 3A4 = Cytochrome P450 3A4 (Homo sapiens, UniProt P08684); experiment: Inhibition of CYP3A4; format: ADME
Cytochrome P450 3A4, sequence (P08684 whole entry): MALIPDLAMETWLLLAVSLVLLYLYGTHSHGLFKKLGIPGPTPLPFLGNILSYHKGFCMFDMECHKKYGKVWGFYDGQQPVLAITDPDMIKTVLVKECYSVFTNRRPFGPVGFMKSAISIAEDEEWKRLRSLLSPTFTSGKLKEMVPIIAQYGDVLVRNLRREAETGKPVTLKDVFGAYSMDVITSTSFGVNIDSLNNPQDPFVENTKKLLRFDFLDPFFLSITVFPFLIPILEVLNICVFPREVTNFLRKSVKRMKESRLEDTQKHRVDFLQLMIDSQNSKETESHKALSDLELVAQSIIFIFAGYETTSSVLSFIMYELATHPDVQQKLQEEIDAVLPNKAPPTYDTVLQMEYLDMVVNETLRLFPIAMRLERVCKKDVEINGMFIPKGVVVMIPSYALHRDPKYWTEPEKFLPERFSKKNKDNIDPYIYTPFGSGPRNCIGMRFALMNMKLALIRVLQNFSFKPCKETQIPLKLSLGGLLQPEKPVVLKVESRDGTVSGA

[2] = target: Voltage-gated inwardly rectifying potassium channel KCNH2 (Homo sapiens, UniProt Q12809); experiment: Inhibition of human ERG
Voltage-gated inwardly rectifying potassium channel KCNH2, sequence (Q12809 whole entry): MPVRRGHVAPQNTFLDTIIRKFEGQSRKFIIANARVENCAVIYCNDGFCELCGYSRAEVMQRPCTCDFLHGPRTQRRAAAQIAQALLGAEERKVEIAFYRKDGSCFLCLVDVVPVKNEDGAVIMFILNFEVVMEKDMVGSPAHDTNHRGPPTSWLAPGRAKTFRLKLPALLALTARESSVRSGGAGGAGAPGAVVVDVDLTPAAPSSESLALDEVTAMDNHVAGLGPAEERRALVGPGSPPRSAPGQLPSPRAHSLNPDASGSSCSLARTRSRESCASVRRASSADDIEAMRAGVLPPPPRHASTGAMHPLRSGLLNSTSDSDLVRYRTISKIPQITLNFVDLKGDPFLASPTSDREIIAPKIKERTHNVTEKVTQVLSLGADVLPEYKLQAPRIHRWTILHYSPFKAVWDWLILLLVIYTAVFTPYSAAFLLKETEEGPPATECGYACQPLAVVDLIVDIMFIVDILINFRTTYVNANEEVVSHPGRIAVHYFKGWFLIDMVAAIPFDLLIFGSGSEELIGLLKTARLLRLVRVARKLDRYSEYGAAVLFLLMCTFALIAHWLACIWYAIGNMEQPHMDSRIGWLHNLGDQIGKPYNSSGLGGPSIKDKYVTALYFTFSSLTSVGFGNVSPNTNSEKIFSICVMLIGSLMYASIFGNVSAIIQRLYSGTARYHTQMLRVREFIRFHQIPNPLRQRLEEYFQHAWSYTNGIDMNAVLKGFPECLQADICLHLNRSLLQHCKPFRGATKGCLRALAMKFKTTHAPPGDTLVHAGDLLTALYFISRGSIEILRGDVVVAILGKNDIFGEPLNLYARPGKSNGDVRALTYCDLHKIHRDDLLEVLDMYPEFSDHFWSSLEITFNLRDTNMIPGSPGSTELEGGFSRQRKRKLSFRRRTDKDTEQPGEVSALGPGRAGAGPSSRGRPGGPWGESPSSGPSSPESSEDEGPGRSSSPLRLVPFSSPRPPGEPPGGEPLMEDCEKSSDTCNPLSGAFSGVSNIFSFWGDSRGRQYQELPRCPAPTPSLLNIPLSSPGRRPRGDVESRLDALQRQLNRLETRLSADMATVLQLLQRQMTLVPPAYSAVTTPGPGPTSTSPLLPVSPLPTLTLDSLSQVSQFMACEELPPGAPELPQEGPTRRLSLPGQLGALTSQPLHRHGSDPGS

Cytochrome P450 2C19 = Cytochrome P450 2C19 (Homo sapiens, UniProt P33261); experiment: Inhibition of CYP2C19; format: ADME
Cytochrome P450 2C19, sequence (P33261 whole entry): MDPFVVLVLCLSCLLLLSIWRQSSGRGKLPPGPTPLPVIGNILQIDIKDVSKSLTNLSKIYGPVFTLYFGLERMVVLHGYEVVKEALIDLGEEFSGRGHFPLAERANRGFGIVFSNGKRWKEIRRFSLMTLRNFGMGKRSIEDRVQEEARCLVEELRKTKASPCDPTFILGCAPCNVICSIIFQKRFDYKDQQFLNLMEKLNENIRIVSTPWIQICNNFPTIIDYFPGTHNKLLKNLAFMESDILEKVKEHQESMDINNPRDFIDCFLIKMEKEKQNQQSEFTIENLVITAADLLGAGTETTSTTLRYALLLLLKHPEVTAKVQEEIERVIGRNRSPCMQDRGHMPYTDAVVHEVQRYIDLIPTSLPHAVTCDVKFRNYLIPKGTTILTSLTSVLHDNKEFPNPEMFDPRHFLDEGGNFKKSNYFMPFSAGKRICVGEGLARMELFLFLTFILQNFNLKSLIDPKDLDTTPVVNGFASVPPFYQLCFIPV

Adenosine receptor A2b [3] = target: T1, Adenosine receptor A2b; experiment: Displacement of [3H]ZM241385 from human adenosine A2B receptor expressed in CHO cells after 1 hr; format: cell-based
Outline: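 Whole CHO cells expressing human A2B were harvested mechanically at 80% confluence, frozen in aliquots and resuspended in assay buffer on the day of assay. Cells were incubated with [3H]-ZM241385 (30 nM final) and test compound for 1 h at room temperature with orbital shaking. Reactions were filtered on polyethyleneimine-treated plates and counted by scintillation. Values given as Ki.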

Question: `CCN(C(C)=O)c1ccc(OC)c2nc(NC(=O)N3CCC(c4cccc(C(F)(F)F)c4)CC3)sc12` was tested. Which IC50 (Adenosine receptor A2b [1]) did it give?
Answer: 18 nM

Question: What about the Ki (Adenosine receptor A2a) of the same compound?
Answer: 240 nM

Question: And the Ki (Adenosine receptor A1)?
Answer: 5 nM

Question: How did the IC50 (Adenosine receptor A2b [1]) turn out when `CCN(C(C)=O)c1ccc(OC)c2nc(NC(=O)C3CCN(S(=O)(=O)c4cccc(C(F)(F)F)c4)CC3)sc12` was run?
Answer: 49 nM

Question: What about the Ki (Adenosine receptor A2a) of the same compound?
Answer: 1040 nM

Question: What about the Ki (Adenosine receptor A1) of the same compound?
Answer: 78 nM

Question: How did the IC50 (Adenosine receptor A2b [1]) turn out when `CCN(C(C)=O)c1ccc(OC)c2nc(NC(=O)C3CCN(C(=O)c4cccc(C(F)(F)F)c4)CC3)sc12` was run?
Answer: 17 nM

Question: What about the Ki (Adenosine receptor A2a) of the same compound?
Answer: 230 nM

Question: And the Ki (Adenosine receptor A1)?
Answer: 2 nM

Question: How did the IC50 (Adenosine receptor A2b [1]) turn out when `CCN(C(C)=O)c1ccc(OC)c2nc(NC(=O)[C@@H]3CC[C@H](NC(=O)c4cccc(C(F)(F)F)c4)C3)sc12` was run?
Answer: 8 nM

Question: And the Ki (Adenosine receptor A2a)?
Answer: 81 nM

Question: And the Ki (Adenosine receptor A1)?
Answer: 61 nM

Question: `CCN(C(C)=O)c1ccc(OC)c2nc(NC(=O)[C@@H]3CC[C@H](NCc4cccc(C(F)(F)F)c4)C3)sc12` (relative stereo) was tested. Which IC50 (Adenosine receptor A2b [1]) did it give?
Answer: 19 nM

Question: And the Ki (Adenosine receptor A2a)?
Answer: 180 nM

Question: What about the Ki (Adenosine receptor A1) of the same compound?
Answer: 220 nM

Question: `CCN(C(C)=O)c1ccc(OC)c2nc(NC(=O)c3ccnn3C)sc12` was tested. Which IC50 (Cytochrome P450 2D6) did it give?
Answer: > 50000 nM

Question: And the Activity (Salmonella typhimurium)?
Answer: Non-toxic

Question: And the IC50 (Cytochrome P450 2C9)?
Answer: > 50000 nM

Question: What about the IC50 (Cytochrome P450 3A4) of the same compound?
Answer: > 50000 nM

Question: What about the IC50 [2] of the same compound?
Answer: > 100000 nM

Question: What about the IC50 (Cytochrome P450 2C19) of the same compound?
Answer: > 50000 nM

Question: Which results are given for `CCN(C(C)=O)c1ccc(OC)c2nc(NC(=O)[C@@H]3CCN(C(=O)c4cccc(C(F)(F)F)c4)C3)sc12`?
Answer: IC50 (Adenosine receptor A2b [1]): 14 nM; Ki (Adenosine receptor A2a): 2040 nM; Ki (Adenosine receptor A1): 100 nM; Ki (Adenosine receptor A2b [3]): 18 nM

Question: With `CCN(C(C)=O)c1ccc(OC)c2nc(NC(=O)N3CCC(O)(c4cccc(C(F)(F)F)c4)CC3)sc12` as the compound, how does the IC50 (Adenosine receptor A2b [1]) read?
Answer: 8 nM

Question: What about the Ki (Adenosine receptor A2a) of the same compound?
Answer: 210 nM

Question: What about the Ki (Adenosine receptor A1) of the same compound?
Answer: 19 nM

Question: What about the Ki (Adenosine receptor A2b [3]) of the same compound?
Answer: 5 nM

Question: With `CCN(C(C)=O)c1ccc(OC)c2nc(NC(=O)[C@H]3CC[C@H](NC(=O)c4cccc(C(F)(F)F)c4)CC3)sc12` as the compound, how does the IC50 (Adenosine receptor A2b [1]) read?
Answer: 28 nM

Question: What about the Ki (Adenosine receptor A2a) of the same compound?
Answer: 470 nM

Question: What about the Ki (Adenosine receptor A1) of the same compound?
Answer: 7 nM

Question: Which IC50 (Adenosine receptor A2b [1]) does the source give for `CCN(C(C)=O)c1ccc(OC)c2nc(NC(=O)[C@@H]3CCN(Cc4cccc(C(F)(F)F)c4)C3)sc12` here?
Answer: 72 nM

Question: For `CCN(C(C)=O)c1ccc(OC)c2nc(NC(=O)N3CCC(S(=O)(=O)c4cccc(C(F)(F)F)c4)CC3)sc12`, which IC50 (Adenosine receptor A2b [1]) is on record?
Answer: 20 nM

Question: What about the Ki (Adenosine receptor A2a) of the same compound?
Answer: 530 nM

Question: What about the Ki (Adenosine receptor A1) of the same compound?
Answer: 690 nM

Question: How did the IC50 (Adenosine receptor A2b [1]) turn out when `CCN(C(C)=O)c1ccc(OC)c2nc(NC(=O)C3CCN(Cc4cccc(C(F)(F)F)c4)CC3)sc12` was run?
Answer: 44 nM

Question: And the Ki (Adenosine receptor A2a)?
Answer: 1000 nM

Question: What about the Ki (Adenosine receptor A1) of the same compound?
Answer: 10 nM

Question: What does the source list for `CCN(C(C)=O)c1ccc(OC)c2nc(NC(=O)[C@@H]3CCN(S(=O)(=O)c4cccc(C(F)(F)F)c4)C3)sc12`?
Answer: IC50 (Adenosine receptor A2b [1]): 42 nM; Ki (Adenosine receptor A2a): 600 nM; Ki (Adenosine receptor A1): 220 nM

Question: For `CCN(C(C)=O)c1ccc(OC)c2nc(NC(=O)[C@H]3CCN(C(=O)c4cccc(C(F)(F)F)c4)C3)sc12`, which IC50 (Adenosine receptor A2b [1]) is on record?
Answer: 41 nM

Question: And the Ki (Adenosine receptor A2a)?
Answer: 710 nM

Question: And the Ki (Adenosine receptor A1)?
Answer: 120 nM

Question: For `CCN(C(C)=O)c1ccc(OC)c2nc(NC(=O)[C@@H]3CC[C@@H](NC(=O)c4cccc(C(F)(F)F)c4)C3)sc12`, which IC50 (Adenosine receptor A2b [1]) is on record?
Answer: 8 nM

Question: And the Ki (Adenosine receptor A2a)?
Answer: 31 nM

Question: And the Ki (Adenosine receptor A1)?
Answer: 31 nM

Question: What does the source list for `CCN(C(C)=O)c1ccc(OC)c2nc(NC(=O)[C@H]3CC[C@@H](NC(=O)c4cccc(C(F)(F)F)c4)CC3)sc12`?
Answer: IC50 (Adenosine receptor A2b [1]): 26 nM; Ki (Adenosine receptor A2a): 52 nM; Ki (Adenosine receptor A1): 20 nM

Question: Which IC50 (Adenosine receptor A2b [1]) does the source give for `CCN(C(C)=O)c1ccc(OC)c2nc(NC(=O)[C@H]3CC[C@@H](NS(=O)(=O)c4cccc(C(F)(F)F)c4)CC3)sc12` here?
Answer: 16 nM

Question: And the Ki (Adenosine receptor A2a)?
Answer: 110 nM

Question: What about the Ki (Adenosine receptor A1) of the same compound?
Answer: 46 nM
